Data published in ChEMBL document CHEMBL2177094, “Structure dependence of long-chain [18F]fluorothia fatty acids as myocardial fatty acid oxidation probes” (J Med Chem, 2012).

Assays:
Assay type in all cases: ADME, organism-based
Liver [1] = test: Biodistribution in overnight fasted Sprague-Dawley rat liver organic fraction at 0.7 to 1.4 MBq, iv at 30 mins by Folch-type extraction method; settings: in vivo, 0.5 h
Method in brief: (§1)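 Female Sprague-Dawley rats, fasted overnight, under isoflurane (3.5% induction, 1.5% maintenance). [18F] tracer in 0.5–1.0% BSA/saline was given by tail vein. POCA group: 30 mg/kg i.p. 120 min before tracer. About 0.5 g tissue was homogenized and sonicated in chloroform/methanol (2:1) at 0 °C, then 40% urea and 5% H2SO4 were added and spun 10 min at 1,800 g. Aqueous, organic and pellet fractions were counted as % of total.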

Liver [2] = test: Biodistribution in overnight fasted Sprague-Dawley rat liver organic fraction at 0.7 to 1.4 MBq, iv at 120 mins by Folch-type extraction method; settings: in vivo, 2 h; method in brief: as §1
Lung = test: Drug uptake in overnight fasted Sprague-Dawley rat lung at 0.7 to 1.4 MBq, iv preincubated with POCA for 2 hrs before compound administration measured at 120 mins post treatment; settings: in vivo
Method in brief: (§2)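 Female rats fasted overnight, under isoflurane (3.5% induction, 1.5% maintenance). 18F-labelled tracer formulated in 0.5–1.0% BSA/saline, injected via tail vein. Tissues harvested at 30 or 120 min, weighed, gamma-counted, decay-corrected. Uptake expressed as % dose kg/g, i.e. tissue CPM × body wt (kg) × 100 / (tissue wt (g) × dose CPM). POCA groups received 30 mg/kg i.p. 2 h before tracer. n = 5–6.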

Muscle tissue [3] = test: Drug uptake in overnight fasted Sprague-Dawley rat muscle at 0.7 to 1.4 MBq, iv preincubated with POCA for 2 hrs before compound administration measured at 120 mins post treatment; settings: in vivo; method in brief: as §2
Kidney [4] = test: Drug uptake in overnight fasted Sprague-Dawley rat kidney at 0.7 to 1.4 MBq, iv preincubated with POCA for 2 hrs before compound administration measured at 120 mins post treatment; settings: in vivo; method in brief: as §2
Heart [5] = test: Biodistribution in overnight fasted Sprague-Dawley rat heart organic fraction at 0.7 to 1.4 MBq, iv at 120 mins by Folch-type extraction method; settings: in vivo, 2 h; method in brief: as §1
Muscle tissue [6] = test: Biodistribution in overnight fasted Sprague-Dawley rat muscle organic fraction at 0.7 to 1.4 MBq, iv preincubated with POCA for 2 hrs before compound administration measured at 30 mins post treatment by Folch-type extraction method; settings: in vivo, 0.5 h; method in brief: as §1
Liver [7] = test: Drug uptake in overnight fasted Sprague-Dawley rat liver at 0.7 to 1.4 MBq, iv preincubated with POCA for 2 hrs before compound administration measured at 120 mins post treatment; settings: in vivo; method in brief: as §2
Heart [8] = test: Drug uptake in overnight fasted Sprague-Dawley rat heart at 0.7 to 1.4 MBq, iv preincubated with POCA for 2 hrs before compound administration measured at 30 mins post treatment; settings: in vivo, 0.5 h; method in brief: as §2
Muscle tissue [9] = test: Biodistribution in overnight fasted Sprague-Dawley rat muscle pellet fraction at 0.7 to 1.4 MBq, iv preincubated with POCA for 2 hrs before compound administration measured at 120 mins post treatment by Folch-type extraction method; settings: in vivo; method in brief: as §1
Muscle tissue [10] = test: Drug uptake in overnight fasted Sprague-Dawley rat muscle at 0.7 to 1.4 MBq, iv at 30 mins; settings: in vivo, 0.5 h; method in brief: as §2
Muscle tissue [11] = test: Biodistribution in overnight fasted Sprague-Dawley rat muscle aqueous fraction at 0.7 to 1.4 MBq, iv at 120 mins by Folch-type extraction method; settings: in vivo, 2 h; method in brief: as §1
Muscle tissue [12] = test: Drug uptake in overnight fasted Sprague-Dawley rat muscle at 0.7 to 1.4 MBq, iv at 120 mins; settings: in vivo, 2 h; method in brief: as §2
Muscle tissue [13] = test: Biodistribution in overnight fasted Sprague-Dawley rat muscle aqueous fraction at 0.7 to 1.4 MBq, iv preincubated with POCA for 2 hrs before compound administration measured at 30 mins post treatment by Folch-type extraction method; settings: in vivo, 0.5 h; method in brief: as §1
Heart [14] = test: Biodistribution in overnight fasted Sprague-Dawley rat heart aqueous fraction at 0.7 to 1.4 MBq, iv at 120 mins by Folch-type extraction method; settings: in vivo, 2 h; method in brief: as §1
Brain [15] = test: Drug uptake in overnight fasted Sprague-Dawley rat brain at 0.7 to 1.4 MBq, iv at 120 mins; settings: in vivo, 2 h
Method in brief: (§3)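 Overnight-fasted female Sprague-Dawley rats under isoflurane received the [18F] tracer in 0.5–1.0% BSA/saline by tail vein. POCA group: 30 mg/kg i.p. 2 h before tracer. Tissues were excised at 30 or 120 min, weighed and gamma-counted with decay correction. Uptake = % dose kg/g, i.e. CPM tissue × body wt (kg) × 100 / (tissue wt (g) × CPM dose). n = 5–6.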

Brain [16] = test: Drug uptake in overnight fasted Sprague-Dawley rat brain at 0.7 to 1.4 MBq, iv preincubated with POCA for 2 hrs before compound administration measured at 120 mins post treatment; settings: in vivo; method in brief: as §3
Heart [17] = test: Biodistribution in overnight fasted Sprague-Dawley rat heart organic fraction at 0.7 to 1.4 MBq, iv preincubated with POCA for 2 hrs before compound administration measured at 30 mins post treatment by Folch-type extraction method; settings: in vivo, 0.5 h; method in brief: as §1
Blood = test: Drug uptake in overnight fasted Sprague-Dawley rat blood at 0.7 to 1.4 MBq, iv preincubated with POCA for 2 hrs before compound administration measured at 120 mins post treatment; settings: in vivo; method in brief: as §3
Kidney [18] = test: Drug uptake in overnight fasted Sprague-Dawley rat kidney at 0.7 to 1.4 MBq, iv at 30 mins; settings: in vivo, 0.5 h; method in brief: as §2
Liver [19] = test: Biodistribution in overnight fasted Sprague-Dawley rat liver organic fraction at 0.7 to 1.4 MBq, iv preincubated with POCA for 2 hrs before compound administration measured at 120 mins post treatment by Folch-type extraction method; settings: in vivo; method in brief: as §1
Heart [20] = test: Biodistribution in overnight fasted Sprague-Dawley rat heart pellet fraction at 0.7 to 1.4 MBq, iv preincubated with POCA for 2 hrs before compound administration measured at 30 mins post treatment by Folch-type extraction method; settings: in vivo, 0.5 h; method in brief: as §1
Heart [21] = test: Drug uptake in overnight fasted Sprague-Dawley rat heart at 0.7 to 1.4 MBq, iv at 30 mins; settings: in vivo, 0.5 h; method in brief: as §2
Liver [22] = test: Biodistribution in overnight fasted Sprague-Dawley rat liver pellet fraction at 0.7 to 1.4 MBq, iv at 120 mins by Folch-type extraction method; settings: in vivo, 2 h; method in brief: as §1
Muscle tissue [23] = test: Biodistribution in overnight fasted Sprague-Dawley rat muscle pellet fraction at 0.7 to 1.4 MBq, iv at 120 mins by Folch-type extraction method; settings: in vivo, 2 h; method in brief: as §1
Muscle tissue [24] = test: Biodistribution in overnight fasted Sprague-Dawley rat muscle organic fraction at 0.7 to 1.4 MBq, iv at 30 mins by Folch-type extraction method; settings: in vivo, 0.5 h; method in brief: as §1
Kidney [25] = test: Drug uptake in overnight fasted Sprague-Dawley rat kidney at 0.7 to 1.4 MBq, iv preincubated with POCA for 2 hrs before compound administration measured at 30 mins post treatment; settings: in vivo, 0.5 h; method in brief: as §2
Liver [26] = test: Biodistribution in overnight fasted Sprague-Dawley rat liver pellet fraction at 0.7 to 1.4 MBq, iv at 30 mins by Folch-type extraction method; settings: in vivo, 0.5 h; method in brief: as §1
Heart [27] = test: Biodistribution in overnight fasted Sprague-Dawley rat heart organic fraction at 0.7 to 1.4 MBq, iv preincubated with POCA for 2 hrs before compound administration measured at 120 mins post treatment by Folch-type extraction method; settings: in vivo; method in brief: as §1
Liver [28] = test: Drug uptake in overnight fasted Sprague-Dawley rat liver at 0.7 to 1.4 MBq, iv at 120 mins; settings: in vivo, 2 h; method in brief: as §2
Liver [29] = test: Biodistribution in overnight fasted Sprague-Dawley rat liver aqueous fraction at 0.7 to 1.4 MBq, iv at 120 mins by Folch-type extraction method; settings: in vivo, 2 h; method in brief: as §1

| Drug uptake (Liver [1]) [%] | Drug uptake (Liver [2]) [%] | Drug uptake (Lung) [%IDKg/g] | Drug uptake (Muscle tissue [3]) [%IDKg/g] | Drug uptake (Kidney [4]) [%IDKg/g] | Drug uptake (Heart [5]) [%] | Drug uptake (Muscle tissue [6]) [%] | Drug uptake (Liver [7]) [%IDKg/g] | Drug uptake (Heart [8]) [%IDKg/g] | Drug uptake (Muscle tissue [9]) [%] | Drug uptake (Muscle tissue [10]) [%IDKg/g] | Drug uptake (Muscle tissue [11]) [%] | Drug uptake (Muscle tissue [12]) [%IDKg/g] | Drug uptake (Muscle tissue [13]) [%] | Drug uptake (Heart [14]) [%] | Drug uptake (Brain [15]) [%IDKg/g] | Drug uptake (Brain [16]) [%IDKg/g] | Drug uptake (Heart [17]) [%] | Drug uptake (Blood) [%IDKg/g] | Drug uptake (Kidney [18]) [%IDKg/g] | Structure (SMILES) | further results |
| --- | --- | --- | --- | --- | --- | --- | --- | --- | --- | --- | --- | --- | --- | --- | --- | --- | --- | --- | --- | --- | --- |
| 48.25 | 31.39 | 0.0472 | 0.0298 | 0.1637 | 18.88 | 42.23 | 0.4433 | 0.0792 | 32.69 | 0.031 | 16.17 | 0.0109 | 25.13 | 4.17 | 0.0154 | 0.0578 | 51.9 | 0.0392 | 0.209 | O=C(O)CCSCCCCCCCCCCCC[18F] | Drug uptake (Liver [19]): 50%; Drug uptake (Heart [20]): 32.81%; Drug uptake (Heart [21]): 0.589 %IDKg/g; Drug uptake (Liver [22]): 63.27%; Drug uptake (Muscle tissue [23]): 49.81%; Drug uptake (Muscle tissue [24]): 33.56%; Drug uptake (Kidney [25]): 0.2477 %IDKg/g; Drug uptake (Liver [26]): 38.21%; Drug uptake (Heart [27]): 67.98%; Drug uptake (Liver [28]): 0.47 %IDKg/g; Drug uptake (Liver [29]): 5.32% |
| 19.87 | 34.75 | 0.0179 | 0.0216 | 0.0611 | 9.34 | 43.19 | 0.1666 | 0.1155 | 35.36 | 0.0201 | 9.91 | 0.0171 | 24.06 | 1.86 | 0.0215 | 0.0206 | 62.03 | 0.0141 | 0.2035 | O=C(O)CCSCCCC/C=C\CCCCCCCC[18F] | Drug uptake (Liver [19]): 68.06%; Drug uptake (Heart [20]): 23.8%; Drug uptake (Heart [21]): 0.7028 %IDKg/g; Drug uptake (Liver [22]): 59.56%; Drug uptake (Muscle tissue [23]): 67.95%; Drug uptake (Muscle tissue [24]): 21.75%; Drug uptake (Kidney [25]): 0.1932 %IDKg/g; Drug uptake (Liver [26]): 71.69%; Drug uptake (Heart [27]): 66.66%; Drug uptake (Liver [28]): 0.8488 %IDKg/g; Drug uptake (Liver [29]): 5.68% |
| 51.66 | 55.69 | 0.0244 | 0.0197 | 0.0947 | 26.14 | 47.15 | 0.1341 | 0.1814 | 32.62 | 0.0303 | 11.58 | 0.0181 | 25.8 | 2.39 | 0.0143 | 0.031 | 67.58 | 0.0125 | 0.1872 | O=C(O)CCSCCCCCCCCCCCCCC[18F] | Drug uptake (Liver [19]): 67.69%; Drug uptake (Heart [20]): 24.67%; Drug uptake (Heart [21]): 0.314 %IDKg/g; Drug uptake (Liver [22]): 36.13%; Drug uptake (Muscle tissue [23]): 39.51%; Drug uptake (Muscle tissue [24]): 38.77%; Drug uptake (Kidney [25]): 0.235 %IDKg/g; Drug uptake (Liver [26]): 32.97%; Drug uptake (Heart [27]): 74.91%; Drug uptake (Liver [28]): 0.3759 %IDKg/g; Drug uptake (Liver [29]): 8.18% |
| 45.61 | 35.26 | 0.0536 | 0.0599 | 0.1554 | 28.56 | 43.43 | 0.419 | 0.3331 | 31.41 | 0.039 | 18.18 | 0.0263 | 7.7 | 4.03 | 0.022 | 0.0519 | 63.99 | 0.0271 | 0.2095 | O=C(O)CCCCSCCCCCCCCCCCC[18F] | Drug uptake (Liver [19]): 64.78%; Drug uptake (Heart [20]): 32.16%; Drug uptake (Heart [21]): 0.4413 %IDKg/g; Drug uptake (Liver [22]): 54.58%; Drug uptake (Muscle tissue [23]): 42.06%; Drug uptake (Muscle tissue [24]): 44.55%; Drug uptake (Kidney [25]): 0.3441 %IDKg/g; Drug uptake (Liver [26]): 44.72%; Drug uptake (Heart [27]): 74.2%; Drug uptake (Liver [28]): 0.7548 %IDKg/g; Drug uptake (Liver [29]): 10.15% |
